# Data as given in ChEMBL document CHEMBL4513216, “Probing the Open Global Health Chemical Diversity Library for Multistage-Active Starting Points for Next-Generation Antimalarials” (ACS Infect Dis, 2020).
# Experiment: Toxicity liver stage against HepG2, at 10uM
# Type: cell-based
# Set-up: test concentration 10 uM, cell line HepG2-A16-CD81EGFP
# Details: human, HepG2-A16-CD81EGFP cells; read-out: INHIBITION
# How it was run: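 Uninfected HepG2-A16-CD81EGFP cells, 3 × 10^3 per well, 1536-well, plated on prespotted compound at 10 μM final, parasite-free screening media added to match infected plates; puromycin 10 μM positive, DMSO 0.5% negative; run in parallel with 48 h PbLuc assay at 37 °C, 5% CO2; viability by CellTiter-Glo luminescence, normalized to controls.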
row,SMILES,cytotoxicity at 10 µM [%]
1,O=C(NCCOc1ccc(F)c(F)c1)NCc1ccncc1,-8.25
2,N#Cc1ccc(OCCNc2cccc(C(=O)N3CCOCC3)c2)cc1,-2.96
3,O=C(Nc1cccc(CN2CCOC2=O)c1)N1CCSCC1,-11.3
4,CCc1cnc(CN(C)C2CCN(CCS(C)(=O)=O)C2)o1 (stereo unspecified),-3.94
5,CN(C)C(=O)N1CC(C(=O)NCC2CC2)C2(CCOCC2)C1 (stereo unspecified),-95.1
6,CC(=O)N1CCC(n2nccc2-c2cnc(N)nc2)CC1,1.3
7,Cc1cc2c(=O)n(CCSc3cnn[nH]3)cnc2s1,10.1
8,CC(Cn1ccnc1)NCc1ccc2nonc2c1 (stereo unspecified),2.57
9,CCC(Nc1cccc(OC)c1)C(=O)NCc1ccc2c(c1)OCO2 (stereo unspecified),-1.11
10,COc1cccc2c1OCCCN(Cc1ncccc1C(=O)O)C2,4.12
11,Cc1ccccc1C(Nc1ncnc2c1CCNC2)c1ccccc1 (stereo unspecified),7.78
12,CCn1cc(-c2n[nH]c(=O)n2-c2ccc3c(c2)OCO3)c(C)n1,2.25
13,CCOCc1nccc(-c2ccc(OCC)c(C(=O)O)c2)n1,2.55
14,Cc1nccc(N2CC[C@@H]3[C@@H](CCC(=O)N3CCc3ccccc3)C2)n1,2.19
15,Cc1ccccc1SC1CCN(C(=O)[C@@H]2C[C@@H](N)CN2)CC1,-7.69
16,O=C1[C@@H]2CN(c3ncnc4[nH]ccc34)C[C@]2(C(=O)O)CN1CC1CC1,2.62
17,O=C(CN1C(=O)CCNC1=O)N1CCC2(CCc3ccccc32)CC1,-11.2
18,N[C@H]1CN(C(=O)c2ccc(CO)cc2)C[C@@H]1C1CC1,2.56
19,CNc1cc(-c2ccccc2CN)c2cc[nH]c2n1,-1.43

row,SMILES,cytotoxicity at 10 µM [%]
1,COC(=O)CCNC(=O)c1coc(COc2ccc(F)cc2)n1,-4.1
2,CCn1ccnc1CN1CCCN(CC2CC2)C(C(C)C)C1 (stereo unspecified),2.63
3,Cc1cc(C)c(-n2cccn2)c(CN2CCOCC(CN(C)C)C2)c1 (stereo unspecified),-8.83
4,O=C1O[C@@H]2CN(Cc3cc4ccccc4s3)C[C@@H]2N1Cc1ccccn1,10.2
5,COc1ccc(CCNCc2ccco2)cc1OC,-0.0184
6,CSCCc1nc(C(C)C)nn1-c1ccncc1C,1.63
7,CCN(CC)C1CCN(c2nccc(C3CCCC3)n2)C1 (stereo unspecified),-12.7
8,CCN(C)CC(=O)N1CCC(c2cc(N3CCOCC3)nc(C)n2)CC1,6.9
9,COCc1nc(CN2CC(=O)N(C)c3ccccc3C2=O)no1,-6.03
10,CN1C[C@H]2CNC[C@@]2(C(=O)NC2CCN(c3ncccc3C#N)CC2)C1,-0.766
11,CN(Cc1noc2c1CCCC2)C(=O)Nc1ccc2oc(=O)n(C)c2c1,-2.36
12,CC(C)[C@H]1CN(S(=O)(=O)c2cccnc2)C[C@@H]1N,1.31
13,Cc1ccc(-c2ccnc(N3CCC4(CCO4)CC3)n2)c(C)n1,2.05
14,Cc1cccc(-c2ncc(CNC(C)Cc3ccncc3)cn2)c1 (stereo unspecified),-8.18
15,c1ccc(COc2ccccc2NC2CCOCC2)nc1,2.2
16,CN1CCn2nc(-c3nc4ccccc4n3C)cc2C1,-6.99
17,Cc1nc(C)c(C(=O)N2CCCC(C(=O)c3nccn3C)C2)s1 (stereo unspecified),2.3
18,COCc1nc(CN2CC(C)(c3ccccc3)CCC2=O)no1 (stereo unspecified),4.85
19,CCCc1cc(=O)[nH]c(-c2ccccc2CN(C)CCC(C)C)n1,3.53

row,SMILES,cytotoxicity at 10 µM [%]
1,CCN1CCN(C(=O)COc2ccc(CN(C)S(C)(=O)=O)cc2)CC1,3.3
2,Cc1cnccc1NCCn1ccnc1C1CCOC1 (stereo unspecified),3.8
3,CCCc1cc(NCCC2CCCOC2)n2nccc2n1 (stereo unspecified),3.63
4,N#Cc1ccc(C(=O)N2C[C@@H](CN3CCCC3)C[C@H](CO)C2)cc1,-2.86
5,Cc1cc(N2CCN(Cc3ccccc3)CC(O)C2)cc(C)n1 (stereo unspecified),-17.4
6,CCN1CC2(CCC1=O)CCN(C(=O)c1ccc(Cl)cc1O)CC2,-12.8
7,CN1CC(c2ccccc2)CC12CCN(C(=O)c1ccc(F)cc1)CC2 (stereo unspecified),-12.1
8,CCC1CCCN(Cc2nc(N)c3ccccc3n2)C1 (stereo unspecified),-11.2
9,COc1ccc(CCCC(=O)N2CCCC(n3cccn3)C2)cc1 (stereo unspecified),-7.36
10,Cc1cc(C)n(CC2CN(CC(=O)Nc3c(C)n[nH]c3C)CCO2)n1 (stereo unspecified),-9.86
11,CN(Cc1nc(N)c2ccccc2n1)C1CCCN(c2cccnn2)C1 (stereo unspecified),-12.2
12,CCc1nc2n(n1)CC(NCc1ncc(-c3ccccc3)o1)CC2 (stereo unspecified),-3.91
13,CO[C@H]1CN(C(=O)c2ccccn2)[C@@H]2CCCO[C@H]12,3.52
14,Cn1cc(CN2CCCC23CCN(C(=O)c2ccncc2)CC3)cn1,-3.51
15,Cc1noc(C)c1C(=O)N1Cc2ncn(C)c2C(COCC(C)C)C1 (stereo unspecified),-105
16,COc1cc(Br)c(CNC2CCCNC2=O)cc1OC (stereo unspecified),1.93
17,Cn1cc(CN2CCC3(CC2)CC(c2ccncc2)C(=O)N3)cn1 (stereo unspecified),1.75
18,CC(C)N(C)Cc1nnc2n1CCCN(S(=O)(=O)C1CC1)C2,-0.48
